Data: ChEMBL document CHEMBL1135105, “Design, synthesis and biochemical evaluation of AC ring mimics as novel inhibitors of the enzyme estrone sulfatase (ES)” (Bioorg Med Chem Lett, 2002)

What was measured:
[1] = Partition coefficient (logP); assay type: physicochemical; details: octanol/water
[2] = target: T1, Steryl-sulfatase (Homo sapiens) (UniProt P08842); experiment: Compound was evaluated for its percent inhibition against the estrone sulfatase enzyme at a concentration of 5 uM
T1 sequence (whole entry): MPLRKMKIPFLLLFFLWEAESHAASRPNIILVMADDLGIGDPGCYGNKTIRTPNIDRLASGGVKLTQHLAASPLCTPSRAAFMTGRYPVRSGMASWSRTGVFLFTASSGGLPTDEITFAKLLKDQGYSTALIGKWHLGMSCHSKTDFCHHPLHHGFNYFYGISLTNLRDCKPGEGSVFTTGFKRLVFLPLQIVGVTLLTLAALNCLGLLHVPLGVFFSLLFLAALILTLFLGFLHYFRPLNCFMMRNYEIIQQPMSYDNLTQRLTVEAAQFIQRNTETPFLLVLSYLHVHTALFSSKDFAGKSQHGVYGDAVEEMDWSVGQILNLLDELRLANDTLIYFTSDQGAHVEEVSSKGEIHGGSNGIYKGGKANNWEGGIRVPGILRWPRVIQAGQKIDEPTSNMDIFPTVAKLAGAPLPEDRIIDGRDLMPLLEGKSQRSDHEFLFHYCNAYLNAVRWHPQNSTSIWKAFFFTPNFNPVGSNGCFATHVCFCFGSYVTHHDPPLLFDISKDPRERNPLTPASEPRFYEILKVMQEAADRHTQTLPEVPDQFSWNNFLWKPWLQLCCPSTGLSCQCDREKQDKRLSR
Procedure, shortened: (§1)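 Placental microsomes, diluted to 115 µg/mL in 0.05 M Tris-HCl pH 7.2, are pre-warmed 5 min at 37 °C. They are added to tubes holding [3H]estrone sulfate (300,000 dpm) and inhibitor, which was dried from ethanol under nitrogen. Incubation runs 20 min at 37 °C and is quenched with toluene. Radioactivity in the toluene extract is counted. Triplicates are run alongside no-inhibitor controls and boiled-microsome blanks.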

Steryl-sulfatase = target: T2, Steryl-sulfatase (Homo sapiens, UniProt P08842); experiment: Compound was evaluated for its inhibitory activity against estrone sulfatase enzyme
T2 sequence (P08842 whole entry): T1 sequence (whole entry)
Procedure, shortened: as §1, with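 “They” for “Placental microsomes, diluted to 115 µg/mL in 0.05 M Tris-HCl pH 7.2, are pre-warmed 5 min at 37 °C. They”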

[3] = target: T1, Steryl-sulfatase (Homo sapiens); details: 10 uM

Row | Structure (SMILES) | logP [1] | inhibition [2] | IC50 (Steryl-sulfatase) | inhibition [3]
1 | CCCOC(=O)c1ccc(-c2ccc(OS(N)(=O)=O)cc2)cc1 | 3.99 | 60.5% | 3.5 uM tube-1 | 
2 | CCCCOC(=O)c1ccc(-c2ccc(OS(N)(=O)=O)cc2)cc1 | 4.38 | 48.4% | 5.8 uM tube-1 | 
3 | COC(=O)c1ccc(-c2ccc(OS(N)(=O)=O)cc2)cc1 | 3.18 | 44.2% | 5.2 uM tube-1 | 
4 | NS(=O)(=O)Oc1ccc2c3c(c(=O)oc2c1)CCCCC3 [IROSUSTAT] | 2.65 | 86.8% |  | 
5 | N#Cc1ccc(-c2ccc(OS(N)(=O)=O)cc2)cc1 | 3.48 | 44.2% | 6.7 uM tube-1 | 
6 | CCOC(=O)c1ccc(-c2ccc(OS(N)(=O)=O)cc2)cc1 | 3.52 | 53.4% | 4.2 uM tube-1 | 
7 | NS(=O)(=O)Oc1ccc(-c2ccccc2)cc1 | 3.45 | 5.5% | 76.1 uM tube-1 | 
8 | Cc1cc(=O)oc2cc(OS(N)(=O)=O)ccc12 | 1.7 |  | 10 uM tube-1 | 47.6%
9 | C[C@]12CC[C@@H]3c4ccc(OS(N)(=O)=O)cc4CCC3[C@@H]1CCC2=O (single isomer, unassigned) [EMATE] | 3.87 |  | 0.1 uM tube-1 | 
